# Experimental data pooled from the literature.
# Each line is one published result; the experiments were not run side by side.
# SLCO1B3: Solute carrier organic anion transporter family member 1B3 (SLCO1B3, Homo sapiens, UniProt Q9NPD5)
Compound,target or system,test,test system,conditions,endpoint,result
O=C(Nc1ccc(S(=O)(=O)O)c2ccccc12)c1ccc(=O)oc1,TZM-bl,"cell growth or viability, resazurin",,,CC50,> 12.5 µM
Nc1ccn([C@@H]2O[C@H](CO)[C@@H](O)C2(F)F)c(=O)n1,MCF7,"cell growth or viability, MTT",,"0.625 µg/mL, 48 h",viability,68.6%
N#C[C@@]1(c2ccc3c(N)ncnn23)O[C@H](COC(=O)c2ccccc2)[C@@H](O)[C@H]1O,HEp-2,"cell growth or viability, CCK-8",,5 days,CC50,79.2 µM
Cc1ccc(-c2csc(CNC(=O)[C@H]3CCCN(C(=O)COCCF)[C@H]3C)n2)cn1,,metabolic stability,"human, liver microsomes",0.5 µM,microsomal CLint,5.1 µL/min/mg
CC(C)C(=O)OC[C@H]1O[C@@](C#N)(c2ccc3c(N)ncnn23)[C@H](O)[C@@H]1O,HEp-2,"cell growth or viability, CCK-8",,5 days,CC50,81.6 µM
CCONC(=O)N1CCC[C@H](C(=O)NCc2nc(-c3ccccc3)cs2)C1,,metabolic stability,"human, liver microsomes",0.5 µM,microsomal CLint,10 µL/min/mg
Cc1ncsc1-c1ccc(CNC(=O)[C@@H]2C[C@@H](O)CN2C(=O)[C@@H](NC(=O)COCCOCCn2cc(COc3ccc(-c4nc5cc(-c6ccccc6)ccn5c4Nc4ccc(C(=O)O)cc4)cc3)nn2)C(C)(C)C)cc1,MCF7,cell growth or viability,,72 h,CC50,74 µM
CCc1cc(=O)oc2cc(OC(CC)C(=O)c3ccccc3)ccc12 (stereo not shown),TZM-bl,"cell growth or viability, resazurin",,,CC50,> 12.5 µM
O=C(NCc1nc(-c2ccc(C(F)(F)F)cc2)cs1)[C@H]1CCCN(C(=O)COCCN2CCCCC2)C1,,metabolic stability,"human, liver microsomes",0.5 µM,microsomal CLint,21 µL/min/mg
NC/C(=C\F)COc1cccc(Cn2c(=S)[nH]c(=O)c3[nH]cnc32)c1,SLCO1B3,"transporter uptake, inhibitor",,30 µM,inhibition,< 50%
COCC(=O)N1CCC[C@H](C(=O)NCc2nc(-c3ccccc3)cs2)C1,,metabolic stability,"human, liver microsomes",0.5 µM,scaled CLint,7.8 mL/min/kg
O=C1CCC(N2C(=O)c3cccc(NCCc4cn(Cc5ccc(-c6nc7cc(-c8ccccc8)ccn7c6Nc6ccc(C(=O)O)cc6)cc5)nn4)c3C2=O)C(=O)N1 (stereo not shown),MCF7,cell growth or viability,,72 h,CC50,108 µM
CCC(CC)COC(=O)[C@H](C)N[P@](=O)(OC[C@H]1O[C@@](C#N)(c2ccc3c(N)ncnn23)[C@H](O)[C@@H]1O)Oc1ccccc1,HEp-2,"cell growth or viability, CCK-8",,5 days,CC50,2.95 µM
O=C(O)COc1cccc(-c2nc(Nc3ccc4[nH]ncc4c3)c3ccccc3n2)c1,SLCO1B3,"transporter uptake, inhibitor",,,IC50,1.55 µM
CCOCC(=O)N1CCC[C@H](C(=O)NCc2nc(-c3ccc(C)nc3)cs2)C1,,metabolic stability,"male Sprague-Dawley rat, hepatocytes",0.5 µM,scaled CLint,27 mL/min/kg
CC(C)C(=O)OC[C@H]1O[C@@H](n2ccc(NO)nc2=O)[C@H](O)[C@@H]1O,HEp-2,"cell growth or viability, CCK-8",,5 days,CC50,50.1 µM
